Results on one compound are retold here after ChEMBL document CHEMBL4619723, “New CDK8 inhibitors as potential anti-leukemic agents - Design, synthesis and biological evaluation” (Bioorg Med Chem, 2020).

Data set [1] addresses Serine/threonine-protein kinase 32C (Homo sapiens) (UniProt Q86UX6). The data set is described as follows: Inhibition of biotinylated ligand binding to wild-type human partial length YANK3 (M68 to G486 residues) expressed in bacterial expression system at 50 nM measured after 1 hr by kinomescan assay relative to control. An outline of the steps: (§1)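 Kinase-tagged T7 phage was grown in an E. coli BL21-derived host at 32 °C until lysis, and the lysate was clarified. Kinase was bound to streptavidin beads carrying a biotinylated ligand, with test compound at 50 nM (final DMSO), in binding buffer for 1 h at rt. Bound kinase was eluted and quantified by qPCR. Result is POC relative to the DMSO (100%) and control-compound (0%) references.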

Data set [2] concerns the target Serine/threonine-protein kinase pim-2 (Homo sapiens) (UniProt Q9P1W9). The data set is described as follows: Inhibition of biotinylated ligand binding to wild-type human partial length PIM2 (M1 to E291 residues) expressed in bacterial expression system at 50 nM measured after 1 hr by kinomescan assay relative to control.
Data set [3] in a line: Selectivity ratio of EC50 for rat NRK cells to EC50 for human OCI-AML3 cells. The class given is toxicity. The settings on record: NRK cells versus OCI-AML3 cells, read-out: Ratio EC50.
The target of data set [4] is cGMP-dependent protein kinase 1 (Homo sapiens) (UniProt Q13976). The data set is described as follows: Inhibition of biotinylated ligand binding to wild-type human partial length PRKG1 (L339 to F686 residues) expressed in bacterial expression system at 50 nM measured after 1 hr by kinomescan assay relative to control. Put shortly: as §1
cGMP-dependent protein kinase 1 (Homo sapiens), sequence (Q13976 whole entry, the tested form may be a part): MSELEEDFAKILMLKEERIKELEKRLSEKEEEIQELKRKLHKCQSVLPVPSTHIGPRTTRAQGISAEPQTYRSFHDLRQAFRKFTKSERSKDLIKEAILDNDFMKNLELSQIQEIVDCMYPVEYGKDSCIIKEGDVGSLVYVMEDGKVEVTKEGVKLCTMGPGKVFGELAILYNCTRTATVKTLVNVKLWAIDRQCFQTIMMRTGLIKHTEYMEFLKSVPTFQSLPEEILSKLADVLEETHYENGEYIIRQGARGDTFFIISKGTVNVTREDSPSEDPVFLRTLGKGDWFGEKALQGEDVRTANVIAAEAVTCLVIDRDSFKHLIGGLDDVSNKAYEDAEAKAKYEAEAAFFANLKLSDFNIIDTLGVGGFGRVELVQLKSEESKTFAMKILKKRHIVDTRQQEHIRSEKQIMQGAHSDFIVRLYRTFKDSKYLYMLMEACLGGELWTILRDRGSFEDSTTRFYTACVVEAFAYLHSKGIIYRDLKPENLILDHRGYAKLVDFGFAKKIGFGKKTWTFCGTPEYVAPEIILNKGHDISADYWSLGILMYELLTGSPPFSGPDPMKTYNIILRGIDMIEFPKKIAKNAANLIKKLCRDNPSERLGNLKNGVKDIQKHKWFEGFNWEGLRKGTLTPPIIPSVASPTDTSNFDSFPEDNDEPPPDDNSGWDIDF
Data set [5] concerns Hepatocyte growth factor receptor (Homo sapiens), P08581 [Y1235D]. The data set is described as follows: Inhibition of biotinylated ligand binding to human partial length MET Y1235D mutant (D1010 to S1367 residues) expressed in bacterial expression system at 50 nM measured after 1 hr by kinomescan assay relative to control. Put shortly: as §1
Hepatocyte growth factor receptor (Homo sapiens), P08581 [Y1235D], sequence (P08581 whole entry Y1235D, the tested form may be a part): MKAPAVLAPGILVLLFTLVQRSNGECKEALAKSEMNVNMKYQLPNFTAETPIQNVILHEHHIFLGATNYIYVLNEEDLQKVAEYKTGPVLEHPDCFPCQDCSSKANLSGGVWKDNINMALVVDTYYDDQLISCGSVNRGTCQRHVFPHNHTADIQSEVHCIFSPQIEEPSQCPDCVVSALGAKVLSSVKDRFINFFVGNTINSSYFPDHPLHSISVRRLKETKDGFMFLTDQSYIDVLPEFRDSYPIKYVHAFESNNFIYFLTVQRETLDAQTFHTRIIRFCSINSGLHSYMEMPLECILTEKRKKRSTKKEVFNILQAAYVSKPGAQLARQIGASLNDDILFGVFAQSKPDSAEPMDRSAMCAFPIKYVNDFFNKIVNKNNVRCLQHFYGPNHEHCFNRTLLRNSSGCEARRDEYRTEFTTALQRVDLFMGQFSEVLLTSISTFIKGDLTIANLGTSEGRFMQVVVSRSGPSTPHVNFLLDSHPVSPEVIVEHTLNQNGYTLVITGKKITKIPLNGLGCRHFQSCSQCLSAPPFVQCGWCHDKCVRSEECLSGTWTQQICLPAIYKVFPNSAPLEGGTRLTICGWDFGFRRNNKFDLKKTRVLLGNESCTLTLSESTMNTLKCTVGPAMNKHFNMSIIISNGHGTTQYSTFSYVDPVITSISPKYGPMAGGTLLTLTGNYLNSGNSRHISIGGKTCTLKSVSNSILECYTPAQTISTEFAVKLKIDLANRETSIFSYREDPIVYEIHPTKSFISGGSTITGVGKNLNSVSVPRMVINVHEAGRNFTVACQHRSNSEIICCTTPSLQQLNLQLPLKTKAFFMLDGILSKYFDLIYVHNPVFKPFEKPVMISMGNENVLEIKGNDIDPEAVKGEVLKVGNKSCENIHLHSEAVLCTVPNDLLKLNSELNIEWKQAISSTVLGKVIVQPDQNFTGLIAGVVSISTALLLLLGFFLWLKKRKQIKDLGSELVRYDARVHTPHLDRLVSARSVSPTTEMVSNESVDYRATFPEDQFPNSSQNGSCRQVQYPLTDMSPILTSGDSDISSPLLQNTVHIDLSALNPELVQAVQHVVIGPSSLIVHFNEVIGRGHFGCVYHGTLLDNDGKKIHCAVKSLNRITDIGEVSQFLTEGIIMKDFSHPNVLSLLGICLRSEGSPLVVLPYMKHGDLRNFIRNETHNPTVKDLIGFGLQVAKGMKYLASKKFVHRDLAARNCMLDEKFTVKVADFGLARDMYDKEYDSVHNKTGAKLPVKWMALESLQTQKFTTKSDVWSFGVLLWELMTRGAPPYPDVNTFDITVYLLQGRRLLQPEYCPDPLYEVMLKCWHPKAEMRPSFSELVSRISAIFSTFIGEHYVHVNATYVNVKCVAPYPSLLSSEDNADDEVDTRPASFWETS
Data set [6] deals with Serine/threonine-protein kinase RIO1 (Homo sapiens) (UniProt Q9BRS2). The data set is described as follows: Inhibition of biotinylated ligand binding to wild-type human full length RIOK1 (M1 to K568 residues) expressed in bacterial expression system at 50 nM measured after 1 hr by kinomescan assay relative to control. An outline of the steps:
as §1

The target in data set [7] is Phosphatidylinositol 4-phosphate 5-kinase type-1 alpha (Homo sapiens) (UniProt Q99755). Nature of the data set: Inhibition of biotinylated ligand binding to wild-type human full length PIP5K1A (M1 to H562 residues) expressed in bacterial expression system at 50 nM measured after 1 hr by kinomescan assay relative to control. An outline of the steps: as §1
The next data set deals with MOLM-13. The data set is described as follows: cells. The settings on record: Homo sapiens, MOLM-13, 48 h.
Data set [8] concerns the target Serine/threonine-protein kinase LATS1 (Homo sapiens) (UniProt O95835). The data set is described as follows: Inhibition of biotinylated ligand binding to wild-type human partial length LATS1 (Q678 to V1130 residues) expressed in bacterial expression system at 50 nM measured after 1 hr by kinomescan assay relative to control. An outline of the steps:
as §1

Data set [9] has as its target Interleukin-1 receptor-associated kinase 3 (Homo sapiens) (UniProt Q9Y616). The data set is described as follows: Inhibition of biotinylated ligand binding to wild-type human partial length IRAK3 (V147 to E596 residues) expressed in bacterial expression system at 50 nM measured after 1 hr by kinomescan assay relative to control. An outline of the steps: as §1
Data set [10] has as its target Cyclin-dependent kinase 7 (Homo sapiens) (UniProt P50613). The data set is described as follows: Inhibition of biotinylated ligand binding to wild-type human full length CDK7 (M1 to L344 residues) expressed in mammalian expression system at 50 nM measured after 1 hr by kinomescan assay relative to control. Put shortly:
(§2)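 Competition binding: kinase was bound to streptavidin beads carrying a biotinylated ligand, with test compound at 50 nM, in 20% SeaBlock, 0.17x PBS, 0.05% Tween 20 and 6 mM DTT for 1 h at rt with shaking. After washing, kinase was eluted with 0.5 μM free ligand and quantified by qPCR. Result is POC relative to the DMSO (100%) and control-compound (0%) references.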

For data set [11], the target named is High affinity nerve growth factor receptor (Homo sapiens) (UniProt P04629). The data set is described as follows: Inhibition of biotinylated ligand binding to wild-type human partial length TRKA (G475 to G790 residues) expressed in mammalian expression system at 50 nM measured after 1 hr by kinomescan assay relative to control. An outline of the steps: as §2

For data set [12], the target named is Vascular endothelial growth factor receptor 3 (Homo sapiens) (UniProt P35916). Nature of the data set: Inhibition of biotinylated ligand binding to wild-type human partial length FLT4 (E821 to E1196 residues) expressed in bacterial expression system at 50 nM measured after 1 hr by kinomescan assay relative to control. Put shortly:
as §1

Data set [13] addresses T1, Cyclin-dependent kinase 8 (Homo sapiens, UniProt P49336). The data set is described as follows: Inhibition of biotinylated ligand binding to wild-type human partial length CDK8 (M1 to T360 residues) expressed in Escherichia coli BL21 at 50 nM measured after 1 hr by kinomescan assay relative to control. An outline of the steps: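 T7 phage-tagged kinase lysates from E. coli BL21 were mixed with streptavidin beads carrying biotinylated ligand and 50 nM compound. Incubated 1 h at room temperature with shaking, washed, then eluted 30 min with 0.5 μM non-biotinylated ligand. Kinase was quantified by qPCR. POC = (test − positive)/(DMSO − positive) ×100, with a control compound as positive.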

The nature of data set [14]: Selectivity ratio of EC50 for rat H9c2 cells to EC50 for human MOLM13 cells. The class given is toxicity. As to conditions: H9c2 cells versus MOLM13 cells, read-out: Ratio EC50.
In a further data set the test system is MV4-11. Nature of the data set: cells. As to conditions: Homo sapiens, MV4-11, 48 h.
A short description of data set [15]: Selectivity ratio of EC50 for rat NRK cells to EC50 for human MV4-11 cells. The format is toxicity. As to conditions: NRK cells versus MV4-11 cells, read-out: Ratio EC50.
The target of data set [16] is Serine/threonine-protein kinase RIO3 (Homo sapiens) (UniProt O14730). Nature of the data set: Inhibition of biotinylated ligand binding to wild-type human full length RIOK3 (M1 to E519 residues) expressed in bacterial expression system assessed at 50 nM measured after 1 hr by kinomescan assay relative to control. An outline of the steps:
as §1

For data set [17], the target named is Protein kinase C theta type (Homo sapiens) (UniProt Q04759). The data set is described as follows: Inhibition of biotinylated ligand binding to wild-type human partial length PRKCQ (L350 to S706 residues) expressed in bacterial expression system at 50 nM measured after 1 hr by kinomescan assay relative to control. Put shortly: as §1
Protein kinase C theta type (Homo sapiens), sequence (Q04759 whole entry, looked up, the tested form may be a part): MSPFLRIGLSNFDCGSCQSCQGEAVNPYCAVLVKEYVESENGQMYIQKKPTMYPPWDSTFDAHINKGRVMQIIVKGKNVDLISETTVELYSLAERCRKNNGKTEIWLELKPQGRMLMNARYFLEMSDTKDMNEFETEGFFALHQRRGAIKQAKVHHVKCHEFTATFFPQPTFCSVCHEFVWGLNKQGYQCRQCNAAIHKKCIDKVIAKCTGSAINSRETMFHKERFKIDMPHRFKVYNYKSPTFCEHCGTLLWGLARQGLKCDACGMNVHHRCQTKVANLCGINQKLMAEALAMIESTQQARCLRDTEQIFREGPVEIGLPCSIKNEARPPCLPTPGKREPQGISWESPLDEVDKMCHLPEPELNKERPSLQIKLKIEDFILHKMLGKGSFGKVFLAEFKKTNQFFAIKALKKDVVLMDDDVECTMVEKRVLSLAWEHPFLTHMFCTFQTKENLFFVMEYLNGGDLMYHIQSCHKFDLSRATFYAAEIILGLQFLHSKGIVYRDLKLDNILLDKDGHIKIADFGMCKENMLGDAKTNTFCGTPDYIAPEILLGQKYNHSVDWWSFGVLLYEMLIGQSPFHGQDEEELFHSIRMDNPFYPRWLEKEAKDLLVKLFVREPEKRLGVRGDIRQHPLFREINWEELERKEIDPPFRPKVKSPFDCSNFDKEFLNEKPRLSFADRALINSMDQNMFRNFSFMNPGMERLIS
A short description of data set [18]: Selectivity ratio of EC50 for rat H9c2 cells to EC50 for human MV4-11 cells. The settings on record: H9c2 cells versus MV4-11 cells, read-out: Ratio EC50. The format is toxicity.
Data set [19] deals with BMP-2-inducible protein kinase (Homo sapiens) (UniProt Q9NSY1). Nature of the data set: Inhibition of biotinylated ligand binding to wild-type human partial length BIKE (S34 to N329 residues) expressed in bacterial expression system at 50 nM measured after 1 hr by kinomescan assay relative to control. An outline of the steps: as §1
Data set [20] concerns the target T1, Cyclin-dependent kinase 8. Nature of the data set: Inhibition of biotinylated ligand binding to wild-type human partial length CDK8 (M1 to T360 residues) expressed in Escherichia coli BL21 measured after 1 hr by kinomescan assay.
For data set [21], the target named is cGMP-dependent protein kinase 2 (Homo sapiens) (UniProt Q13237). The data set is described as follows: Inhibition of biotinylated ligand binding to wild-type human partial length PRKG2 (S422 to F762 residues) expressed in mammalian expression system at 50 nM measured after 1 hr by kinomescan assay relative to control. Put shortly:
as §2

T1 sequence (P49336 whole entry, the tested form may be a part): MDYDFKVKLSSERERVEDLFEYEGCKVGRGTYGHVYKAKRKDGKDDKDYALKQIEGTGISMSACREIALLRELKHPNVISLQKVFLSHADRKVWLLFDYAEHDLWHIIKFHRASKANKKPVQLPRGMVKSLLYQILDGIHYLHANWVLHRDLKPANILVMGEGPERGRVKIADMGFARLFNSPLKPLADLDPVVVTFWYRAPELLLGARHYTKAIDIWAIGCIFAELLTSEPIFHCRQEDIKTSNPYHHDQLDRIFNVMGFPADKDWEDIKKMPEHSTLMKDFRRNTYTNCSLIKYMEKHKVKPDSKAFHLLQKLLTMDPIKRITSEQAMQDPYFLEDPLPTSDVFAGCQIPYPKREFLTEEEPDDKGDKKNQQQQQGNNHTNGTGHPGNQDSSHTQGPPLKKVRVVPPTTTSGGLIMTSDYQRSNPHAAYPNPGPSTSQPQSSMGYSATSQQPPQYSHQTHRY
Serine/threonine-protein kinase pim-2 (Homo sapiens), sequence (Q9P1W9 whole entry, looked up, the tested form may be a part): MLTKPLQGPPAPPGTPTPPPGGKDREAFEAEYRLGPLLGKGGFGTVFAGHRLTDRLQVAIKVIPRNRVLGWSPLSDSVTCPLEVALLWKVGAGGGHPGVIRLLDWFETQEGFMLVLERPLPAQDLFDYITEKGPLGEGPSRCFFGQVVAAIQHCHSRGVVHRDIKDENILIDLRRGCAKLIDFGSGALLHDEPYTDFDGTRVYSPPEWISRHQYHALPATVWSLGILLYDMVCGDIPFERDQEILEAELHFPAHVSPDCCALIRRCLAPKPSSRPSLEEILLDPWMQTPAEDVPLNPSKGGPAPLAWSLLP
Serine/threonine-protein kinase RIO3 (Homo sapiens), sequence (O14730 whole entry, the tested form may be a part): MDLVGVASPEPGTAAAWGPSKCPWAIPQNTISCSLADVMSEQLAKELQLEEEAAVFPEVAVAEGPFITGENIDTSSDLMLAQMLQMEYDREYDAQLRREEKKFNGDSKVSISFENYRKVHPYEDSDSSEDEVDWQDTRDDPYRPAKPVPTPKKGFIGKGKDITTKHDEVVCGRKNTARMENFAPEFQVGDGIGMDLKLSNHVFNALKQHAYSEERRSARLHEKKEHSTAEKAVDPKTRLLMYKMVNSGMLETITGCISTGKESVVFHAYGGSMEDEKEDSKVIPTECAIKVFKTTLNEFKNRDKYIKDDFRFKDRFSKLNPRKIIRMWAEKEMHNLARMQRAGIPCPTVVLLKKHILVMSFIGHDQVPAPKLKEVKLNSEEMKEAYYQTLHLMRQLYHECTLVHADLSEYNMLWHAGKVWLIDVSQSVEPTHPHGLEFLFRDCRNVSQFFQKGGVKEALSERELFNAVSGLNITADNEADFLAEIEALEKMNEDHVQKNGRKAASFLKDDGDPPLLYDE
Serine/threonine-protein kinase RIO1 (Homo sapiens), sequence (Q9BRS2 whole entry, the tested form may be a part): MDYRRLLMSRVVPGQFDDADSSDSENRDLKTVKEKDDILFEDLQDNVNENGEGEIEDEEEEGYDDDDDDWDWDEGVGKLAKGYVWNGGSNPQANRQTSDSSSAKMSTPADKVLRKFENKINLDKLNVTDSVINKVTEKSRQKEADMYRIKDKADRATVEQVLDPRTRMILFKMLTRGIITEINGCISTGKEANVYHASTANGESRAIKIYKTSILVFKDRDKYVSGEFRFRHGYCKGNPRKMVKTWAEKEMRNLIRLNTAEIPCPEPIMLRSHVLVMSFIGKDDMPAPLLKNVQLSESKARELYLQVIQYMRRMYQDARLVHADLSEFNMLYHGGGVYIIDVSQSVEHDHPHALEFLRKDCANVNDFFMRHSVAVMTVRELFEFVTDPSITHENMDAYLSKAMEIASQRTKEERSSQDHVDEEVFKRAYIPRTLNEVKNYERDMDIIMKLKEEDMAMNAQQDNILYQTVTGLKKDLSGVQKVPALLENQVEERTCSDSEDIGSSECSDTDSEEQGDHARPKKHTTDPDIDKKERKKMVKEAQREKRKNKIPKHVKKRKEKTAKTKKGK
Cyclin-dependent kinase 7 (Homo sapiens), sequence (P50613 whole entry, the tested form may be a part): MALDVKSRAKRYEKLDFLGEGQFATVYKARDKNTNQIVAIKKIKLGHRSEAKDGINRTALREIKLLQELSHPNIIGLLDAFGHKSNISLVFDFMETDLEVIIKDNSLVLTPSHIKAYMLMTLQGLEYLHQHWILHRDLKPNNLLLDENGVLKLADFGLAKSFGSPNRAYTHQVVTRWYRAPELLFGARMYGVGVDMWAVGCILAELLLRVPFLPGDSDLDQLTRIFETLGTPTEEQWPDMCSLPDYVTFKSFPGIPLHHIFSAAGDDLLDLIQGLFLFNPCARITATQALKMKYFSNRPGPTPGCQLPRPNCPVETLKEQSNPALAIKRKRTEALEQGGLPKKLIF

Regarding `CN(C)[C@@H]1CC[C@@]2(C)[C@@H](CC[C@@H]3[C@@H]2CC[C@]2(C)C(c4cccc5cnccc45)=CC[C@@H]32)C1`, the inhibition in [1], in data set [2], in data set [4], in data set [5], in [6] and in [7] was over 80% each time. The inhibition in data set [8], in [9], in [10], in data set [11], in [12] and in data set [13] was over 80% in each case. Besides, the inhibition in data set [16], in data set [17], in data set [19] and in data set [21] was over 80% each time. The selectivity ratio in [3], in data set [14], in data set [15] and in data set [18] was 3 to 4 each time. The figures for the EC50 with MOLM-13 and in the data set on MV4-11 were 5.9 µM and 5.4 µM, respectively. In data set [20], this compound yielded a Kd of 0.0035 µM.
